# Measurements reported in ChEMBL document CHEMBL5257020, “Discovery of a 9-mer Cationic Peptide (LTX-315) as a Potential First in Class Oncolytic Peptide” (J Med Chem, 2016).
# pIC50: −log10 of the molar value. Where a SMILES comes first, the peptide text is derived from it. [ ]: non-standard residue; d: D form. ξ: configuration not given here. ξDip = NC(C(=O)O)C(c1ccccc1)c1ccccc1
# How the values were obtained:
# Cytochrome P450 2C9 = Cytochrome P450 2C9 (Homo sapiens, UniProt P11712); assay: Inhibition of CYP2C9 in human liver microsomes using diclofenac as substrate assessed as reduction in substrate hydroxylation incubated for 30 mins in presence of beta-NADPH measured by LC-MS/MS analysis; type: ADME, Microsome
# Cytochrome P450 2C9, sequence (P11712 whole entry, canonical isoform): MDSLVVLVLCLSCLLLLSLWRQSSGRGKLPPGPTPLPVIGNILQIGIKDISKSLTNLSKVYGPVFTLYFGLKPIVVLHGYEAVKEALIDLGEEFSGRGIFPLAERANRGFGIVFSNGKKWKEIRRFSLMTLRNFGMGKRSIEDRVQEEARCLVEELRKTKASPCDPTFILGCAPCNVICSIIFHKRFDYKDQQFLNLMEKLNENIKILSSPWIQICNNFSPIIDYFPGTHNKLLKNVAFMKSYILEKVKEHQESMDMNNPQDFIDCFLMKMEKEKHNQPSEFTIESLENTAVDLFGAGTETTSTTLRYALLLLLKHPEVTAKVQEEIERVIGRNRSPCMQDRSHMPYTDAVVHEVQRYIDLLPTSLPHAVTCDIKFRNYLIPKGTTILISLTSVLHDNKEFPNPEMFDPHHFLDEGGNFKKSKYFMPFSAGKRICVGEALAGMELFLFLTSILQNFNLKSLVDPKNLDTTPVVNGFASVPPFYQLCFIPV
# Procedure, shortened: (§1)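 Pooled human liver microsomes (50 donors) in 100 mM phosphate, pH 7.4, with 2 mM β-NADPH. Protein 0.1 mg/mL (2A6, 2C8, 2C9, 2E1, 3A4) or 0.3 mg/mL (1A2, 2B6, 2C19, 2D6). Test article 0–100 μM final, preincubated ~37 °C 5 or 30 min before isoform-selective substrate. Quenched in methanol with internal standard. Metabolite measured by LC–MS/MS against standard curve. Duplicates, with selective inhibitor positive controls.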
# Cytochrome P450 3A4 = Cytochrome P450 3A4 (Homo sapiens, UniProt P08684); assay: Inhibition of CYP3A4 in human liver microsomes using testosterone as substrate assessed as reduction in substrate hydroxylation incubated for 5 mins in presence of beta-NADPH measured by LC-MS/MS analysis; type: ADME, Microsome; procedure, shortened: as §1
# Cytochrome P450 3A4, sequence (P08684 whole entry): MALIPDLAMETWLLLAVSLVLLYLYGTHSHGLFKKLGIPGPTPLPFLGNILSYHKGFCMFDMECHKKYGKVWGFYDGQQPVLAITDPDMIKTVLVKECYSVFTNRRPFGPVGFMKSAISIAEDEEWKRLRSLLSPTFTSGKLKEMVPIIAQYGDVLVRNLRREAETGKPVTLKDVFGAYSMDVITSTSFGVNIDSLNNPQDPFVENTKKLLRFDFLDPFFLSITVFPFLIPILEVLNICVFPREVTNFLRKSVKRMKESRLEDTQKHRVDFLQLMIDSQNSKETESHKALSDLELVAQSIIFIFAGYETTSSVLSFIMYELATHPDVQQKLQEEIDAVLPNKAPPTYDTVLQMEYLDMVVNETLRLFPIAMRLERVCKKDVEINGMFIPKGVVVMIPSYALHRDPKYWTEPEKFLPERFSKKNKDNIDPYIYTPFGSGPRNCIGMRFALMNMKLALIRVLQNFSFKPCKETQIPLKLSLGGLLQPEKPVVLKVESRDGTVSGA
structure (smiles),measurement,setting,value
NCCCC[C@H](NC(=O)C(NC(=O)[C@H](Cc1c[nH]c2ccccc12)NC(=O)[C@H](CCCCN)NC(=O)[C@H](CCCCN)NC(=O)[C@H](Cc1c[nH]c2ccccc12)NC(=O)[C@H](Cc1c[nH]c2ccccc12)NC(=O)[C@H](CCCCN)NC(=O)[C@@H](N)CCCCN)C(c1ccccc1)c1ccccc1)C(N)=O (some centres not stated) (H-KKWWKKW[ξDip]K-NH2),pIC50,Cytochrome P450 2C9,5.06
same,pIC50,Cytochrome P450 3A4,5.03
